Laboratory results published in publication PMC10739612 (ACS Chemical Neuroscience, 2023).

Legend:
i3Neurons [1] = assay: Cell viability assay in i3Neurons; type: cell-based, human; conditions: 72 h from DIV 7; DS1040 20 μM, RH1096 40 μM, RH1103 40 μM, RH1115 15 μM
Outline: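 Viability check: DIV 10 i3Neurons on coated coverslips exposed 72 h (0.1% DMSO vehicle), fixed, immunostained for Tau and LAMP1. 5–6 random high-magnification fields per sample; neurons per unit area counted. Tau staining used to confirm normal morphology and neurite integrity. Mean ± SEM, three independent experiments.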

[2] = system: phosphorylation of the mTOR substrate p70S6K in HeLa cells; assay: P70S6K and phospho-P70S6K immunoblotting; type: cell-based; conditions: 1a 20 μM, 2a 40 μM, compared to rapamycin 1 μM
Outline: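 Same HeLa immunoblot workflow as for LC3, with test compound at 40 μM and 1% BSA for blocking. Probed for phospho-p70S6K and β-actin (anti-rabbit HRP secondary), then stripped and reprobed for total p70S6K; densitometry in ImageJ.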

[3] = system: LC3-II levels in HeLa cells; assay: LC3 immunoblotting; type: cell-based; conditions: 4 h, 1a 20 μM, 2a 40 μM, further increase with BafA1 100 nM
HeLa cells = assay: Cell viability assay by nuclear count; type: cell-based; conditions: 4 h, relative to DMSO
[4] = system: i3Neurons stably expressing LC3-RFP-GFP; assay: LC3-RFP-GFP dual reporter live imaging in i3Neurons; type: cell-based, human
Outline: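 iPSC-derived i3Neurons stably expressing LC3-RFP-GFP, DIV 10; 0.1% DMSO or test compound 15 μM for 72 h, or BafA1 100 nM for 24 h. Live Fast Airyscan at 37 °C; single mid-cell scan, 488/560 nm. GFP+RFP+ vesicles scored as autophagosomes, RFP-only as autolysosomes. Autolysosome size and intensity from red-channel particle analysis. Three experiments, 60–70 cells per treatment; mean ± SEM.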

[5] = system: HeLa cells expressing eGFP-LC3; assay: eGFP-LC3 puncta formation assay; type: cell-based
Outline: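 HeLa stably expressing eGFP-LC3, 3000 cells/well (384-well), 24 h at 37 °C, then 4 h compound exposure. PFA fixation (12 min RT), Hoechst 2 μg/mL; imaged at 10× (DAPI/FITC). Screen hits: Z' >0.4, CV <20%, z-score >2.199 in two replicates. EC50 from 12-point doses (300–0.146 or 1000–0.488 μM by series), excluding concentrations with <40% viability; three experiments in duplicate, mean ± SEM.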

i3Neurons [6] = assay: Analysis of lysosomal; type: cell-based, human; conditions: 15 μM, 72 h, vs DMSO
Outline: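 DIV 10 i3Neurons on poly-L-ornithine/laminin-coated glass coverslips; 72 h exposure, 0.1% DMSO vehicle; fixed, LAMP1-immunostained, imaged by high-resolution confocal. Soma outlined, thresholded, ImageJ particle analysis (minimum 0.002 μm²) giving vesicle mean size, intensity and count per neuron. Three independent experiments, 20–25 neurons per treatment; mean ± SEM.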

LAMP1 [7] = assay: LAMP1 expression immunoblotting in HeLa cells; type: cell-based; conditions: 50 μM, 24 h, vs control
Outline: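 HeLa seeded at 300,000 cells/mL in 6-well plates; 0.1% DMSO or test compound 50 μM. Lysates cleared 12,000 rpm, 30 min, 4 °C; 10% SDS-PAGE, PVDF transfer; 5% blocker in TBS-T; primary antibody overnight 4 °C, HRP secondary 1 h RT; chemiluminescent detection; band quantification in ImageJ.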

Lamin A/C = target: T1, Lamin A/C (Homo sapiens, UniProt P02545); assay: Pulldown validation and competition, immunoblot for Lamin A/C; type: binding; conditions: Biotin-RH1115 50 μM, HeLa lysate
T1 sequence (P02545 1-566 limits assumed): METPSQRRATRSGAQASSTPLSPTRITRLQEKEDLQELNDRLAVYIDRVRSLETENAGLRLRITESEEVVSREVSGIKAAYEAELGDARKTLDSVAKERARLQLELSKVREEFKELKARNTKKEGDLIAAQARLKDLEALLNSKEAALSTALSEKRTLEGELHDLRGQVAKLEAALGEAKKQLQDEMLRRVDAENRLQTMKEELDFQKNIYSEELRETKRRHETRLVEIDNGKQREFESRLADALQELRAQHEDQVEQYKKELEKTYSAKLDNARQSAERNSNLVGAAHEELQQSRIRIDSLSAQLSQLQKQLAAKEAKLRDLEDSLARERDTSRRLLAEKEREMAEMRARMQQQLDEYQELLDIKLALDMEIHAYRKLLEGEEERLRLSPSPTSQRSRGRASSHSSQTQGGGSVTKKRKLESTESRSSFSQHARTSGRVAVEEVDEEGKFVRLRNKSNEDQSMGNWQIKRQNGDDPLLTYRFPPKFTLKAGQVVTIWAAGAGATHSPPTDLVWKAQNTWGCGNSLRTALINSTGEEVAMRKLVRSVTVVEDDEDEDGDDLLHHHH
Outline: (§1)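 HeLa grown 3 days to confluency; lysate cleared 18,000g, 30 min, 4 °C; protein by BCA. Streptavidin magnetic beads preloaded 2 h at 4 °C with biotinylated probe (50 μM) or biotin acid (50 μM). 500 μg lysate added (200 μL), 16 h; beads washed with PBS, eluted in 1× SDS loading buffer, immunoblotted. Competition: free test compound 100 μM added with lysate, 16 h, 4 °C.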

LAMP1 [8] = target: T2, LAMP1 (Homo sapiens, UniProt P11279); assay: Pulldown validation and competition, immunoblot for LAMP1; type: binding; conditions: Biotin-RH1115 50 μM, HeLa lysate
T2 sequence (P11279 29-417): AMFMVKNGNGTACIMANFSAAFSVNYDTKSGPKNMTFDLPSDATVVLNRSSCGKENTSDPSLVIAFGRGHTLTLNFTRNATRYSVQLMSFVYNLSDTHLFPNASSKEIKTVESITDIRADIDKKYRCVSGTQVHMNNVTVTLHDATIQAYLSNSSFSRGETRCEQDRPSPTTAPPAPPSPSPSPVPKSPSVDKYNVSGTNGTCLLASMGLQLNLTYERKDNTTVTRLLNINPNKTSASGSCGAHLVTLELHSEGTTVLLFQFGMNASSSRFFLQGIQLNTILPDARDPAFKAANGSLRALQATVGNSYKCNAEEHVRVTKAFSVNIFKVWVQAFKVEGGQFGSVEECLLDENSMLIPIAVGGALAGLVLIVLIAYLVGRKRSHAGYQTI
Outline: as §1

## CCCn1cc(CN2CCc3nc(N4CCN(C)CC4)[nH]c(=O)c3CC2)c2ccccc21 [Compound 1a, 2-(4-Methylpiperazin-1-yl)-7-((1-propyl-1H-indol-3-yl)methyl)-3,5,6,7,8,9-hexahydro-4H-pyrimido[4,5-d]azepin-4-one]
i3Neurons [1]
  cytotoxicity in i3Neurons (cell density at end of treatment): no overt cytotoxicity
[2]
  phosphorylation of p70S6K (mTOR dependence of autophagy activation): mTOR-independent manner
[3]
  LC3-II levels by western blot: significant increase

## CCCn1cc(CN2CCc3nc(-c4ccccc4)[nH]c(=O)c3CC2)c2ccccc21 [Compound 1c, 2-Phenyl-7-((1-propyl-1H-indol-3-yl)methyl)-3,5,6,7,8,9-hexahydro-4H-pyrimido[4,5-d]azepin-4-one]
HeLa cells
  cytotoxicity (percent viability by nuclear count): increase in cell death at concentrations that are close to the concentrations that induced autophagy

## CO/C1=C\C(C)=C\[C@@H](C)[C@@H](O)[C@@H](C)C/C(C)=C/C=C/[C@H](OC)[C@@H]([C@@H](C)[C@@H](O)[C@H](C)[C@@]2(O)C[C@@H](O)[C@H](C)[C@@H](C(C)C)O2)OC1=O [BafA1, bafilomycin A1, reference compound]
[4]; BafA1 100 nM 24 h, compared with RH1115 or DMSO
  percentage of autolysosomes: far less
[4]; RH1115 15 μM 72 h, BafA1 100 nM 24 h
  number of autophagosomes per neuronal cell body: massively increased

## OCC1CN(Cc2ccccc2)CC12CCN(Cc1ccccn1)CC2 (stereo not shown) [Compound 2a, (2-Benzyl-8-(pyridin-2-ylmethyl)-2,8-diazaspiro[4.5]decan-4-yl)methanol]
i3Neurons [1]
  cytotoxicity in i3Neurons (cell density at end of treatment): no overt cytotoxicity
[2]
  phosphorylation of p70S6K (mTOR dependence of autophagy activation): mTOR-independent manner
[3]
  LC3-II levels by western blot: significant increase

## OCC1CN(Cc2ccccc2)CC12CCN(Cc1ccncc1)CC2 (stereo not shown) [Compound 2d, (2-Benzyl-8-(pyridin-4-ylmethyl)-2,8-diazaspiro[4.5]decan-4-yl)methanol]
[5]; relative to RH1096
  fold decrease in potency compared to RH1096 (eGFP-LC3 puncta formation): 2 fold

## OCC1CN(Cc2ccccc2)CC12CCN(CC1CCCCC1)CC2 (stereo not shown) [Compound 2c, (2-Benzyl-8-(cyclohexylmethyl)-2,8-diazaspiro[4.5]decan-4-yl)methanol]
[5]; relative to RH1096
  fold increase in potency compared to RH1096 (eGFP-LC3 puncta formation): 6 fold
i3Neurons [6]
  intensity of LAMP1 vesicles: increased
  mean size of LAMP1 vesicles: increased
[4]; 15 μM, 72 h
  autolysosome size relative to DMSO-treated condition: ~3 times
[4]; 15 μM, 72 h, vs DMSO
  total RFP intensity per autolysosome vesicle: increased
i3Neurons [1]
  cytotoxicity in i3Neurons (cell density at end of treatment): no overt cytotoxicity
LAMP1 [7]
  ratio of glycosylated/non-glycosylated LAMP1: significant increase

## O=C(CCCCC1SCC2NC(=O)NC21)NCCOCCOCCOCCn1nncc1CCCC(=O)OCC1CN(Cc2ccccc2)CC12CCN(CC1CCCCC1)CC2 (stereo not shown) [Biotin-RH1115, (2-Benzyl-8-(cyclohexylmethyl)-2,8-diazaspiro[4.5]decan-4-yl)methyl 4-(1-(13-Oxo-17-(2-oxohexahydro-1H-thieno[3,4-d]imidazol-4-yl)-3,6,9-trioxa-12-azaheptadecyl)-1H-1,2,3-triazol-5-yl)butanoate]
[5]; Homo sapiens, HeLa, 4 h, read-out: EC50 in the eGFP-LC3 puncta formation assay
  EC50: 46.2 µM
Lamin A/C
  Lamin A/C capture in pulldown eluent (western blot): highly enriched
LAMP1 [8]
  glycosylated LAMP1 capture in pulldown eluent (western blot): pulled down and concentrated in the eluent

## OCC1CN(Cc2ccccc2)CC12CCN(Cc1ccccc1)CC2 (stereo not shown) [Compound 2b, (2,8-Dibenzyl-2,8-diazaspiro[4.5]decan-4-yl)methanol]
[5]; relative to RH1096
  fold increase in potency compared to RH1096 (eGFP-LC3 puncta formation): 3 fold
i3Neurons [1]
  cytotoxicity in i3Neurons (cell density at end of treatment): no overt cytotoxicity
